Here are results for two compounds from ChEMBL document CHEMBL4321820, “Identification and Optimization of Mechanism-Based Fluoroallylamine Inhibitors of Lysyl Oxidase-like 2/3” (J Med Chem, 2019).

What is called IC50 is the concentration that inhibits the measured activity by half. A word on the bioavailability: it is dose-corrected exposure relative to a reference, in per cent. As a reminder, the half-life is the time in which the quantity being followed falls by half.

The target in data set [1] is T1, Lysyl oxidase homolog 2 (Homo sapiens, UniProt Q9Y4K0).
T1 sequence (Q9Y4K0 whole entry): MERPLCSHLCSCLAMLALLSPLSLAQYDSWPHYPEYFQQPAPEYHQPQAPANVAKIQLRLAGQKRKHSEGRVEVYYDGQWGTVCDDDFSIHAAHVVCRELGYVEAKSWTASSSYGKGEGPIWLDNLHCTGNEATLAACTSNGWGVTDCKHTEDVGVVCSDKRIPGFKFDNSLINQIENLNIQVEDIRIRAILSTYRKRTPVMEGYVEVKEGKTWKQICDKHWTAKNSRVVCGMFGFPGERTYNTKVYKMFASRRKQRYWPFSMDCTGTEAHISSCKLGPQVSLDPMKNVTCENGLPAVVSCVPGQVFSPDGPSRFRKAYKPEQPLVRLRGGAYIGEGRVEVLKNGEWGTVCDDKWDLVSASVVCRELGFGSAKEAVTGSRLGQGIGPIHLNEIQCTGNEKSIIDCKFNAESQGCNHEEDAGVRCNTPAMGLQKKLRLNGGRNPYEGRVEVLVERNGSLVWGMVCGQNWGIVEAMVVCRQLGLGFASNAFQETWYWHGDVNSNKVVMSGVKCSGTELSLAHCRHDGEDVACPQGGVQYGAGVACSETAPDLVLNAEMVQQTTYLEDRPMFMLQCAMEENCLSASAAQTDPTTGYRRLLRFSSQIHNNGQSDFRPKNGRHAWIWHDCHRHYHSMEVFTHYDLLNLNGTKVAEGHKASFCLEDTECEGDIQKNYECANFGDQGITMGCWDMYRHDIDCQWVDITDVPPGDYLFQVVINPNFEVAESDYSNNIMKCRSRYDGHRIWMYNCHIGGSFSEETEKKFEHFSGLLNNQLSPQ
In words: Inhibition of recombinant human C-terminal His-tagged […] (1-774 residues) expressed in mouse myeloma cells assessed as inhibition of collagen oxidation measured every 1 min for 3 hrs by Amplex-Red oxidation assay. Type of data set: cell-based. The method in brief:
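Rat tail type I collagen (1.5 mg/mL in 50 mM borate pH 8.2) combined with rhLOXL2 with or without inhibitor (BAPN 100 µM control). Amplex Red (120 µM)/HRP (1.5 U/mL) mix added. Fluorescence read every 1 min for 3 h at 37 °C; slope from the linear 20-40 min phase used for IC50.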

For data set [2], the target named is T2, Lysyl oxidase homolog 2 (Mus musculus, UniProt P58022).
T2 sequence (P58022 whole entry): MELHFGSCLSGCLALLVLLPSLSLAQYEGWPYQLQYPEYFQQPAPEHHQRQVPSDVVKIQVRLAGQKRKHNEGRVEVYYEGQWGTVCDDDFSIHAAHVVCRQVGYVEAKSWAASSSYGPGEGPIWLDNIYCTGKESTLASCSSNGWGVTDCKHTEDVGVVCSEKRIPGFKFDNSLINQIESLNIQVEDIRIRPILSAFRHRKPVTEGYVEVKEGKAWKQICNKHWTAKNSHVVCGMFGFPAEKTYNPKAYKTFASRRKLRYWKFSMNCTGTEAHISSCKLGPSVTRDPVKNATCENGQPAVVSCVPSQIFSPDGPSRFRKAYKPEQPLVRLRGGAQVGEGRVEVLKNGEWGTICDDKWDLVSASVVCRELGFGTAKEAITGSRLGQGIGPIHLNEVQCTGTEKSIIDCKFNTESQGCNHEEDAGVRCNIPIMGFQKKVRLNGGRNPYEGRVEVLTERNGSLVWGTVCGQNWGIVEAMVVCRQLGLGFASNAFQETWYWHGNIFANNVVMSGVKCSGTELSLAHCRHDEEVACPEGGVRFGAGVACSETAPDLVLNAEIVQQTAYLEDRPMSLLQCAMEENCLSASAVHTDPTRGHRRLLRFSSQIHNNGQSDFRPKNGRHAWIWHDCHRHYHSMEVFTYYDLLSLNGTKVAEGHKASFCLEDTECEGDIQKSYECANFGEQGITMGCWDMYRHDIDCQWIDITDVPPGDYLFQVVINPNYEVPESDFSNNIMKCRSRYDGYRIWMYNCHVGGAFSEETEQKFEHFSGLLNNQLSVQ
In words: Inhibition of recombinant mouse C-terminal His-tagged LOLX2 (26-776 residues) expressed in mouse myeloma cells using putrescine as substrate preincubated with enzyme for 30 mins followed by substrate addition and measured every 2.5 mins for 30 mins by Amplex-Red oxidation assay. The method in brief:
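LOXL2 enzyme preincubated with compound for 30 min at 37 °C, then Amplex Red (120 µM) / HRP (1.5 U/mL) mix containing 5 mM putrescine added. Buffer: 1.2 M urea, 50 mM sodium borate, pH 8.2. H2O2 fluorescence (ex 565/em 590) read every 2.5 min for 30 min at 37 °C; BAPN 100 µM as positive control; n≥2.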

Data set [3] in a line: Protein binding in human plasma. Type of data set: ADME, cell-free. The following applies: read-out: PPB (converted).
A short description of data set [4]: Oral bioavailability in rat. Type of data set: ADME, organism-based. To be noted: in vivo.
A short description of data set [5]: Stability in dog plasma assessed as half life.
Data set [6] is described as follows: Stability in human plasma assessed as half life.
The nature of data set [7]: Stability in rat microsomes assessed as half life. Type of data set: ADME, Microsome.
Data set [8] is described as follows: Stability in human microsomes assessed as half life. Type of data set: ADME, Microsome.
Data set [9] can be described thus: Protein binding in dog plasma. Type of data set: ADME, cell-free, Canis lupus familiaris. The following applies: read-out: PPB (converted).
Data set [10] in a line: Stability in rat plasma assessed as half life.
In data set [11] the test system is Mus musculus. In words: Antifibrotic activity in CCl4-induced BALB/c mouse model of liver fibrosis assessed as reduction in liver fibrosis area at 15 mg/kg, po administered once daily for 6 weeks by alpha-SMA staining based microscopy. Type of data set: functional, organism-based. The method in brief:
(§1)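 Female BALB/c mice given CCl4 i.p. (1 mL/kg of 25% CCl4 in olive oil) twice weekly for 6 weeks; sacrificed 48 h after last dose. Test articles oral, once daily: prophylactic weeks 1-6 or therapeutic weeks 4-6; imatinib control 50 mg/kg daily weeks 1-6. One formalin-fixed liver lobe stained for Picro Sirius Red and α-SMA; fibrotic area as % of total liver area; mean ± SEM, one-way ANOVA with Dunnett's test.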

A short description of data set [12]: Prodrug conversion in BALB/c mouse plasma assessed as 1-[4-amino-2-fluoro-but-2-enyl]-3-[3-(dimethylsulfamoyl)phenyl]-2-methyl-indole-5-carboxylic acid hydrochloride formation at 20 mg/kg, po administered via gavage by HPLC-MS/MS analysis. Type of data set: ADME, organism-based. The following applies: in vivo. The method in brief: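 Male BALB/c mice dosed by oral gavage at 20 mg/kg (n=3); plasma prodrug and released free acid quantified by LC-MS/MS; each point the mean of 3 animals.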

For data set [13], the system named is Mus musculus. In words: Antifibrotic activity in CCl4-induced BALB/c mouse model of liver fibrosis assessed as reduction in liver fibrosis area at 5 mg/kg, po administered once daily at week 4 to 6 by picro-sirius red staining based microscopy. Type of data set: functional, organism-based. A digest of the protocol:
as §1

Data set [14] relates to Mus musculus. In words: Effect on plasma AST level in CCl4-induced BALB/c mouse model of liver fibrosis at 5 to 15 mg/kg, po administered once daily at week 4 to 6. Type of data set: ADME, organism-based. To be noted: in vivo. A digest of the protocol: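 CCl4 liver fibrosis in female BALB/c mice: CCl4 i.p. (1 mL/kg 25% in olive oil) twice weekly for 6 weeks, sacrifice 48 h after final injection. Oral once-daily dosing weeks 1-6 or weeks 4-6; imatinib 50 mg/kg daily weeks 1-6. ALT and AST measured in plasma.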

Active and inactive are the calls of the source. The calls are words filed in the database; no cut-off is given here.

On to `Cc1c(-c2cccc(S(=O)(=O)N(C)C)c2)c2cc(C(=O)O)ccc2n1C/C(F)=C/CN.Cl`, for which the IC50 was 13 nM in data set [1] and 6 nM in [2]. The figures for the fraction unbound in [3] and in data set [9] were 0.08 and 0.14, respectively. The compound further displayed a bioavailability in [4] below 1%. Moreover, the half-life was above 2 h in data set [5]; above 2 h in data set [6]; above 1.5 h in data set [7]; above 1.5 h in [8]; above 2 h in data set [10].
On to `CCOC(=O)c1ccc2c(c1)c(-c1cccc(S(=O)(=O)N(C)C)c1)c(C)n2C/C(F)=C/CN.Cl`, for which the inhibition result in [11] and in data set [13] was “Active” each time. In data set [12], the Drug metabolism result is reported as “Metabolite_Detected”. Besides, the Activity result in data set [14] is listed as “Non-Toxic”.
